Shown are actives, neighbours in structure and some others; about 3.1% of the full set was active somewhere.
KCNQ1 block – blocks the human KCNQ1 potassium channel; P51787; CHO-K1 KCNQ1, FluxOR thallium flux fluorescence; stronger effect = higher value; 310,000 tested, 1.3% active; B-score at 10 µM;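 active = compounds whose thallium flux B-score, printed positive for inhibition, exceeds three library SD while starting fluorescence stays within three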;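 note: channel opened by potassium depolarization with thallium stimulus after 20 min compound exposure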
hERG rescue – compounds protecting human hERG from proarrhythmic drug block; Q12809; CHO-hERG, FluxOR thallium flux, dofetilide IC70 present; activation (rescue from dofetilide block), less the hit threshold, % at 10 µM; 310,000 tested, 0.51% active;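 active = activation above the mean of controls blocked by dofetilide plus 5 SD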;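 note: thallium influx through hERG after potassium depolarization seen as dye fluorescence rise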
KCNQ1 pot – human KCNQ1 channel potentiation or activation | P51787 | CHO-K1 KCNQ1, thallium flux FluxOR fluorescence; stronger effect = higher value | B-score at 10 µM | 310,000 tested, 0.35% active | AID 2648;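 active = fluorescence ratio B-score, a plate-corrected score, at least three library SD, with initial intensity B-score within 5 SD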
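System: CHO-K1 cells stably expressing KCNQ1 / Medium: assay buffer for compound exposure, DMSO matched across wells / Reagent: thallium- and potassium-containing depolarizing buffer / Compound: one concentration, matched DMSO / Incubation: 20 min compound pretreatment at room temperature / Measured by: kinetic FluxOR fluorescence, 10 s baseline plus 110 s post-stimulus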
KCNK3 block – human KCNK3 channel inhibition, primary screen | CHO-KCNK3 thallium flux, FluxOR fluorescence; stronger effect = lower value | 340,000 tested, 0.84% active | B-score at 10 µM | AID 602410 | O14649;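 active = B-score under library mean minus 4 SD, starting fluorescence ratio at most library mean plus 5 SD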;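 note: more negative B-score means stronger inhibition of thallium flux through KCNK3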
KCNK9 inh – human KCNK9 channel inhibition; B-score at 10 µM; Q9NPC2; HEK293 KCNK9, FluxOR thallium flux fluorescence; stronger effect = lower value; 310,000 tested, 1.2% active;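 active = ratio B-score over 3 SD below the library mean, with starting fluorescence within 5 SD of its mean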;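 note: negative B-score means less thallium flux so channel inhibition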
Target sequence (Q9NPC2 whole entry, looked up): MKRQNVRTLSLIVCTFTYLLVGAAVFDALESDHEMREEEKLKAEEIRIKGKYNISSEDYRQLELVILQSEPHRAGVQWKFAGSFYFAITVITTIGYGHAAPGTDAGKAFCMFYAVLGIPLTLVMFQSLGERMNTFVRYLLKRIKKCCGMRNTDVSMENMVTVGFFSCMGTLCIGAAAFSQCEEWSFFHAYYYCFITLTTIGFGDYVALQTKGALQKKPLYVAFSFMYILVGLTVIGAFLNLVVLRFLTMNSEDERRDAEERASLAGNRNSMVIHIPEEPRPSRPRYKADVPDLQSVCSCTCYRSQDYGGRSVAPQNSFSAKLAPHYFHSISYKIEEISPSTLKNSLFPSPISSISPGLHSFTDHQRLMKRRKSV
KCNQ1 block val – reconfirmed blocker of the human KCNQ1 potassium channel; shares compounds with KCNQ1 block; KCNQ1 cell line, FluxOR thallium flux fluorescence; inhibition, % at 10 µM; 1,600 tested, 93% active;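 active = primary screen active, with duplicate mean exceeding buffer control mean plus 3 SD of buffer wells, cut at about 28% in these data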;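 note: 0% = buffer control ratio and 100% = XE991 inhibitor control ratio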
CHO KCNQ1 ctr – activity in parental CHO cells lacking KCNQ1; AID 588366; shares compounds with KCNQ1 block; fluorescence ratio (Tl flux) at 10 µM; 1,600 tested, 21% active; parental CHO-K1, FluxOR thallium flux fluorescence ratio; stronger effect = lower value; zero means no signal rise above baseline;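 active = mean of duplicate thallium-flux fluorescence ratios in parental host cells more than 5 SD below the buffer control mean, cut at about 0.38 in these data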;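 note: ratio is peak minus minimum fluorescence divided by baseline fluorescence; actives read low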
KCNQ1 ephys val – blocks human KCNQ1 current in automated patch clamp; calls only at 10 µM; shares compounds with KCNQ1 block; 490 tested, 20% active; KCNQ1-CHO cells;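 active = KCNQ1 current drop exceeding 3 SD of negative control wells, seen in both duplicate runs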;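 note: steady state current during a 2 s step from -80 to +40 mV; negative values mean current inhibition and positive values mean potentiation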
KCNQ2 inh – rat KCNQ2 inhibition in KCNQ1 inhibitor specificity screen; KCNQ2 cells, FluxOR thallium flux fluorescence; inhibition, % at 10 µM; 1,600 tested, 71% active; shares compounds with KCNQ1 block; AID 651746;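 active = mean percent inhibition of the KCNQ2 thallium signal more than 5 SD above the buffer-only control wells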;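 note: KCNQ2 expressed in CHO cells; 0% = buffer control wells and 100% = XE-991 inhibitor control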
KCNQ1 KCNE1 spec – human KCNQ1/KCNE1 inhibition in KCNQ1 specificity screen | shares compounds with KCNQ1 block | KCNQ1/KCNE1 cells, FluxOR thallium flux fluorescence | inhibition, % at 10 µM | 1,600 tested, 77% active | AID 652147;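 active = mean percent inhibition of duplicate wells above the buffer-only control mean plus 3 SD of those controls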;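 note: 0% = buffer only wells and 100% = XE-991 inhibitor control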
* marks the source's active call; other numbers are inactive results; i = inactive; . = no result given; + = active, no number.

SMILES	KCNQ1 block	hERG rescue	KCNQ1 pot	KCNK3 block	KCNK9 inh	KCNQ1 block val	CHO KCNQ1 ctr	KCNQ2 inh	KCNQ1 KCNE1 spec	others
S=C(NCC1CCCCC1)Nc1ccc(Oc2ccccc2)cc1	9*	-10	i	i	i	81*	0.53	65%*	i
Cn1nc(C(=O)OCC(=O)Nc2sccc2C(N)=O)c2ccccc2c1=O	i	-12	i	i	i	.	.	.	.
COc1ccc(Br)cc1S(=O)(=O)N1CCCc2ccccc21	i	-5	i	i	i	.	.	.	.
O=C(CN1C2=NCCN2c2ccccc21)C12CC3CC(CC(C3)C1)C2	11*	-9	i	i	i	70*	0.43	74%*	40%*
Cc1ccc(N2CCN(S(=O)(=O)c3nnc(NC(=O)c4ccccc4)s3)CC2)cc1	i	-4	i	i	i	.	.	.	.
COc1ccccc1CC(Cc1nc2ccccc2[nH]1)c1nc2ccccc2[nH]1 (configuration not stated)	8*	-18	i	i	i	47*	0.42	69%*	46%*
Cc1ccc(/C=N/n2cnc3sc4c(c3c2=O)CCCC4)o1	i	-7	i	i	i	.	.	.	.
COc1ccc2oc(C(=O)N3CCN(C(c4ccccc4)c4ccccc4)CC3)c(C)c2c1	9*	-12	i	i	i	93*	0.44	101%*	114%*	KCNQ1 ephys val=+
CCOc1ccc(N(C)c2ccc(/C=C3/SC(=S)NC3=O)cc2)cc1	i	-4	i	i	i	.	.	.	.
Cc1cccc(C)c1OCc1cc(C(=O)N2CCN(c3ccccc3)CC2C)no1 (configuration not stated)	8*	-14	i	i	i	86*	0.38*	117%*	120%*
Cc1ccc(-n2ncc(C(=O)Nc3cc(Cl)ccc3Cl)c2C2CCNCC2)cc1	i	-5	i	i	i	.	.	.	.
CC1C(=O)C(C)C(c2cc(Cl)ccc2O)NC1c1cc(Cl)ccc1O (configuration not stated)	10*	-16	i	i	i	84*	0.43	83%*	122%*
O=C(NC1CC2CCC(C1)N2C(=O)NCc1ccccc1)C1CC1 (configuration not stated)	i	13*	i	i	i	.	.	.	.
Cc1ccc(NC(=S)N=Nc2c(O)n(C)c3ccc(S(=O)(=O)N4CCOCC4)cc23)cc1C	i	-1	i	i	i	.	.	.	.
CCC(C)n1c(=S)[nH]c2c(sc3ccc([N+](=O)[O-])cc32)c1=O (configuration not stated)	i	105*	i	i	i	.	.	.	.
N#C/C(=C\c1c(N2CCOCC2)nc2ccccn2c1=O)S(=O)(=O)c1ccccc1	i	-6	i	i	i	.	.	.	.
Cc1ccc(Cl)cc1N1CCN(C(=O)CCS(=O)(=O)c2ccc3c(c2)NC(=O)CO3)CC1	i	-14	i	i	i	.	.	.	.
Cc1ccc(C)c(OCc2cc(C(=O)N3CCN(C(=O)c4ccco4)CC3)no2)c1	i	-11	i	i	i	.	.	.	.
C(#Cc1ccccc1)CN1CCCCC1	i	-6	i	i	i	.	.	.	.
COc1ccc(N=C2NC(=O)S/C2=C\c2ccc(N(C)C)cc2)cc1	7*	-15	i	i	i	60*	0.38*	66%*	106%*
Nc1ccn(CC(=O)NCCNc2ccc([N+](=O)[O-])cn2)c(=O)n1	.	.	.	i	.	.	.	.	.
COc1ccc(S(=O)(=O)N2c3ccccc3OCC2c2ccccc2)cc1 (configuration not stated)	8*	-4	i	i	i	78*	0.38*	78%*	96%*

High-throughput results deposited in PubChem by Johns Hopkins Ion Channel Center.
